Compounds with a hit are over-represented: about 2% of the library has one in this group of screens.
DENV2 CPE: protects cells from dengue virus 2 cytopathic effect; CPE inhibition, % at 9.99 µM; AID 651640; 1.7% of 350,000 active; DENV2-infected cells, cytopathic effect rescue, plate reader; in the data active = CPE inhibition above about 20%, passing the limit was not always enough; inconclusive = no clear call, values can overlap the other calls; tested in BHK-21 cells;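 also: 0% = median of neutral control wells and 100% = median of positive control wells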
S100A4 MyoIIA: blocks human S100A4 binding to myosin IIA peptide | 0.14% of 360,000 active | S100A4/TAMRA-MyoIIA peptide fluorescence polarization | P26447 | AID 652163 | inhibition, % at 10.7 µM;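 active = mean inhibition of at least 70% across replicates, with every replicate also reaching that level; inconclusive = mean inhibition reaches 70% but some replicates fall short; inactive = mean inhibition below 70%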
Target sequence (P26447 whole entry, looked up): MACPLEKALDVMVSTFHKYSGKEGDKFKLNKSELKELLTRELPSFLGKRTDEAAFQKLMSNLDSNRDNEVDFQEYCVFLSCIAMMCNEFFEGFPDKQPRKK
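Material: S100A4 monomer protein / Buffer or medium: 50 mM HEPES pH 7.2, 10 mM CaCl2, 100 mM KCl / Times: 5 min incubation before reading / Benchmarks: neutral control DMSO, positive control TFP / Reagent: labelled myosin peptide probe, 5 nM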
XiGFP reactiv: X-chromosome reactivation activator; 0.055% of 360,000 active; XiGFP mouse fibroblasts, % GFP-positive cells imaging, 3 d; cells co-treated with 5-aza-dC sensitizer; scaled so ellipticine positive control = 100%; AID 743238; activation, % at 7.58 µM;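 active = mean normalized replicate activation at least 10% and every replicate at or above 10%; inconclusive = only one of the two criteria met; inactive = mean below 10% and not all replicates reach 10%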;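 also: 0% = median of on-plate neutral control wells and 100% = ellipticine 6 µM median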
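Assay system: SV40-immortalized XiGFP fibroblast cells, line 68-5-11; buffer or medium: DMEM plus 5-aza-dC sensitizer; compound: one concentration, pinned; timing: compounds 3 days, fix/stain 15 min at room temperature; benchmarks: positive control ellipticine, 6 µM final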
E-selectin induc: E-selectin induction on HUVECs; P16581; AID 686992; activation, % at 7.58 µM; 0.37% of 260,000 active; HUVEC E-selectin immunofluorescence imaging; normalized: neutral wells 0, TNF-alpha wells 100;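 active = mean E-selectin-positive cell signal at least 10% of the positive control, reached in at least 60% of replicates, without over 20% cell loss; inconclusive = no rule given, readout overlaps actives, possibly toxicity-flagged; inactive = the rest, including those meeting only one limit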
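Read-out basis: % PE-positive cells; Test system: HUVEC primary endothelial cells; Technique: immunofluorescence imaging; Dosing: single-point compound dose.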
Active calls of the source: *; ? = inconclusive; . = no result shown; ! = a repeat was not active.

SMILES | DENV2 CPE | S100A4 MyoIIA | XiGFP reactiv | E-selectin induc
O=C(NC1CC1)C1=C[C@@H](c2coc3ccccc3c2=O)C[C@@H](OCc2ccc(CO)cc2)O1 | 2 | -68 | 0 | 0
OC[C@@H]1[C@H](c2ccc(-c3ccc(F)cc3)cc2)[C@H]2CN(Cc3ccccn3)CCCCN12 | 33* | -13 | 0 | 0
COc1ccc(NC(=O)Nc2ccc3c(c2)OC[C@H](C)NC[C@H](C)[C@H](OC)CN(C)C3=O)cc1 | 1 | -6 | 0 | 0
COC(=O)c1cc(Cl)cc2c(C)c(C3(O)CCCCC3)[nH]c12 | -18 | -5 | 0 | 0
Cc1noc(C)c1NC(=O)Nc1cccc2c1O[C@@H](CN(C)Cc1ccc(C(F)(F)F)cc1)[C@H](C)CN([C@@H](C)CO)C2=O | 23* | . | 0 | 252*
CC1OC(OC2C(CO)OC(OCC3OC(OC(=O)[C@@]45CCC(C)(C)C[C@@H]4C4=CC[C@@H]6[C@@]7(C)CCC(OC8OCC(O)C(O)C8OC8OC(C)C(O)C(O)C8O)[C@@](C)(CO)C7CC[C@@]6(C)[C@]4(C)CC5)C(O)C(O)C3O)C(O)C2O)C(O)C(O)C1O (stereo partly drawn) | -2 | 1 | 0 | 0
Cc1noc(C)c1NC(=O)Nc1cccc2c1O[C@@H](CN(C)S(=O)(=O)c1cn(C)cn1)[C@@H](C)CN([C@@H](C)CO)C2=O | 27* | 2 | 2 | 0
Cc1noc(C)c1NC(=O)Nc1ccc2c(c1)CC(=O)N([C@H](C)CO)C[C@@H](C)[C@@H](CN(C)C(=O)Nc1ccc(F)cc1)O2 | ? | 9 | 0 | 1
CC1CCN(CCCN2C(=O)C3C(C(=O)Nc4cccc(Cl)c4)C4C=CC3(O4)C2C(=O)NC2CCCCC2)CC1 (stereo not drawn) | -5 | 0 | 0 | 1
CCCNC(=O)c1cc(C2CCCCN2C(=O)c2ccc(NC(C)=O)cc2)on1 (stereo not drawn) | 9 | 14 | 0 | 0
CCn1c(=O)c2cc(C(=O)NCC(OC)OC)sc2c2ccccc21 | -5 | -18 | 0 | 66*
CCCN1C[C@H](C)[C@@H](OC)CN(C)C(=O)c2ccc(NC(=O)c3ccccc3)cc2OC[C@@H]1C | 23* | 3 | 1 | 0
O=C(C[C@H]1CC[C@H](NC(=O)C2CCC2)[C@@H](CO)O1)NC1CCC1 | 40* | 11 | 0 | -1
COCCN1CC(=O)N2C(c3cccc(C)c3)c3[nH]c4ccccc4c3C[C@H]2C1=O (stereo partly drawn) | 18 | 7 | 0 | 0
CCOc1ccc2nc(NC(=O)CN3CCN(CC)CC3)sc2c1 | 44* | 0 | 0 | .
O=S(=O)(N/N=C\c1cccc(F)c1)c1ccccc1 | 7 | 1 | 0 | .
C[C@H]1CN([C@@H](C)CO)C(=O)Cc2cc(NC(=O)CCC(F)(F)F)ccc2O[C@@H]1CN(C)C | 0 | 108* | -1 | .
Cc1ccc(S(=O)(=O)Nc2cccc3c2O[C@H](CN(C)C(=O)Nc2ccc4c(c2)OCO4)[C@H](C)CN([C@H](C)CO)C3=O)cc1 | 4 | 2 | -1 | 0
Cc1ccc(NC(=O)C2(c3cccs3)CCOCC2)cc1C | 26* | -4 | 0 | .
CC(=O)N(C)C[C@H]1[C@H](c2ccc(-c3ccccc3F)cc2)[C@@H](CO)N1C(C)=O | 32* | 0 | 0 | 1
CC(=O)Nc1ccc(NC2CCCCC2NS(=O)(=O)c2ccc(Cl)cc2)cc1 (stereo not drawn) | -3 | 3 | 0 | 0
Clc1ccc(/C=N/Nc2ccccn2)cc1 | -4 | -5 | 0 | 0
C[C@H]1CN([C@@H](C)CO)S(=O)(=O)c2ccc(C#CC3CCCC3)cc2O[C@@H]1CN(C)C(=O)Cc1ccccc1 | . | . | -1 | 0
CNS(=O)(=O)c1cccc(C(=O)OCC(=O)Nc2ccc(Cl)cn2)c1 | 2 | -6 | 1 | 0
Cc1c2cc(O)c(=O)cc-2oc2cc(O)c(O)cc12 | . | 180* | . | .
N#C[C@H]1[C@@H](c2ccc(-c3ccccc3F)cc2)[C@@H](CO)N1C(=O)C1CC1 | -5 | -6 | 0 | 0
CN(CC(=O)Nc1ccc(F)cc1)C(=O)CCc1nc2sc3c(c2c(=O)[nH]1)CCCC3 | 19 | -2 | 0 | .

Assay outcomes: PubChem, Broad Institute
